# Screening results (PubChem BioAssay)
# TPT1 inhibitor: inhibitors of Candida albicans tRNA 2'-phosphotransferase TPT1; recombinant caTPT1, FP RNA substrate dephosphorylation; inhibition, % at 5 µM; 300,000 compounds, 0.81% hits;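 active = inhibition above the mean of all tested compounds plus 3 SD, set per screening campaign, cut at about 24% in these data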
# IDE inh: inhibitors of human insulin-degrading enzyme in cells. inhibition, % at 5.59 µM. AID 434962. 320,000 compounds, 0.41% hits. P14735. HEK cells, FAbetaB cleavage, fluorescence polarization;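 active = percent inhibition above the average of all tested compounds plus 3 SD, set per screening campaign, cut at about 16% in these data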;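 note: IDE supplied by intact live HEK cells; FP after avidin binding of uncleaved biotin substrate so inhibition keeps polarization high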
# CSN deneddyl inh: CSN deneddylation inhibition | Q92905 | Purified CSN, SCF-Nedd8-OG deneddylation, fluorescence polarization | inhibition, % at 12.5 µM | 360,000 compounds, 0.38% hits | AID 651999;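 active = pattern-corrected inhibition above about 35%, with an unprinted fluorescence ratio check between 0.5 and 1.5, limit read from the data, passing the limit was not always enough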
# Target sequence (Q92905 whole entry, looked up, one chain of several): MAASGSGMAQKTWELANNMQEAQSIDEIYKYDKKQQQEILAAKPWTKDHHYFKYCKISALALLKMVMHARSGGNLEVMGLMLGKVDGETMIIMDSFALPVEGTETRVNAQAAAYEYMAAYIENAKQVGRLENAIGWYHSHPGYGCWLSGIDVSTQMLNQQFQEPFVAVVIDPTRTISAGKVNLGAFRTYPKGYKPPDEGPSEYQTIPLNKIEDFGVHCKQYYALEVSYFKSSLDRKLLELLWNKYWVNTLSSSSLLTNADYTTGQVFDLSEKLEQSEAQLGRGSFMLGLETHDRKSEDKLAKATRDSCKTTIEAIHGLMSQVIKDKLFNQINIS
#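 Schedule: reaction 90 min, room temperature / Assay system: HEK293T-derived human Csn5 enzyme / Input: Csn5 at 0.24 nM final / Measure: inhibition of Csn5 cleavage, % / Control set: substrate-only high control, full reaction low control / Technique: fluorescence polarization of the substrate / Buffer or medium: Tris/NaCl/DTT buffer, pH 7.5 / Reagent: SCFSkp2-Nedd8OG substrate at 10 nM final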
# HNF4A DNA FP: change in binding of human HNF4 alpha to DNA | P41235 | HNF4a-FITC DNA binding, fluorescence polarization, 1 h | activity change, % at 10 µM | 360,000 compounds, 0.3% hits | AID 1224865; in the data active = activity change above about 30%, passing the limit was not always enough
# IDE act: activators of human insulin-degrading enzyme in cells | 340,000 compounds, 0.073% hits | HEK cells, FAbeta-B cleavage, fluorescence polarization; 0% vehicle, 100% cell-free pure enzyme wells | activation, % at 5.96 µM | P14735;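 active = activation above the mean of all tested compounds plus 3 SD, set per screening campaign, cut at about 17% in these data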
# Rpn11 inh: inhibitors of human proteasome Rpn11 | O00487 | human 26S proteasome, Ub4-pepOG fluorescence polarization; 20S core pre-blocked with epoxomicin | inhibition, % at 20 µM | 360,000 compounds, 0.59% hits;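 active = inhibition at 20 µM, scaled to each plate's controls, above about 33%, limit read from the data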
# TPT1 inh confirm: TPT1 (C. albicans) inhibition, confirmation; shares compounds with TPT1 inhibitor; AID 2149; 2,400 compounds, 74% hits; recombinant caTPT1, fluorescence polarization, RNase T1 coupled; inhibition, % at 5 µM;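 active = inhibition above the primary screen limit, the mean inhibition of all tested compounds plus 3 SD, cut at about 25% in these data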
# RNase T1 inh: RNase T1 inhibition in TPT1 counter-screen | RNase T1 cleavage, fluorescence polarization, 1536-well | 2,400 compounds, 83% hits | shares compounds with TPT1 inhibitor | inhibition, % at 5 µM;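 active = inhibition above the solvent-only control well mean plus 3 SD, limit set per screening run, cut at about 23% in these data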;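 note: inhibitors block cleavage so intact labeled substrate keeps polarization high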
# Target sequence (P00651 whole entry, looked up): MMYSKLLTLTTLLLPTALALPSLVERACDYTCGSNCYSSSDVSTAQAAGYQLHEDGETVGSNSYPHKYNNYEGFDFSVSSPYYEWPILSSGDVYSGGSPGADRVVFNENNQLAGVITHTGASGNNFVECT
# A number is an active result; i = inactive; nt = no result shown. This is a sample that favours compounds with a hit; in the whole collection about 1.7% have one here.
SMILES,TPT1 inhibitor,IDE inh,CSN deneddyl inh,HNF4A DNA FP,IDE act,Rpn11 inh,others
C=C1C(=O)OC2CCN3CC=C(COC(=O)C(C)(O)C4(CO4)C1C)C23 (stereo not drawn),nt,nt,i,i,nt,i,
CC1=NN(c2ccccc2)C(=O)C1/C=C1/C(=O)NC(=O)N(c2cc(C)cc(C)c2)C1=O (stereo not drawn),29,i,i,i,i,i,TPT1 inh confirm=32;RNase T1 inh=50
Cc1ccccc1N1C(=O)/C(=C/c2ccco2)C(=O)NC1=S,80,i,nt,nt,nt,nt,TPT1 inh confirm=80;RNase T1 inh=i
CCCCn1c(O)c(C(=O)/C=C/c2c[nH]c3ccccc23)c(=O)[nH]c1=O,121,i,i,i,i,nt,TPT1 inh confirm=178;RNase T1 inh=161
COc1ccc2[nH]c3c(c2c1)CCNC3C (stereo not drawn),i,i,i,i,i,i,
CC12CCC(O)CC1CCC1C2CCC2(C)C(C(=O)CO)CCC12 (stereo not drawn),nt,nt,i,i,nt,i,
O=[N+]([O-])c1cc2c(cc1CNCCc1ccc3c(c1)OCO3)OCO2,32,i,i,i,i,i,TPT1 inh confirm=i;RNase T1 inh=i
O=c1[nH]c(O)c(C=Nc2ccccc2Oc2ccccc2)c(=O)[nH]1,i,i,48,i,i,i,
CCOc1ccc(N2C(=O)/C(=C/c3ccco3)C(=O)NC2=S)cc1,47,i,i,i,i,nt,TPT1 inh confirm=i;RNase T1 inh=i
Cc1cccc(C(=O)Nc2ccc3c(c2)CC2(C(=O)N(C)C(=O)N(C)C2=O)C2CCCN32)c1 (stereo not drawn),26,i,i,i,i,i,TPT1 inh confirm=36;RNase T1 inh=49
O=C(CCc1ccccc1)N1Cc2cc(N3CCCCC3)ccc2-n2nncc2C1,nt,nt,i,i,nt,i,
CC(C)(C)n1nnnc1C(c1ccnc2ccccc12)N1CCC2(CC1)C(=O)NCN2c1ccccc1 (stereo not drawn),nt,nt,123,i,nt,i,
O=C1NC(=O)C(=Cc2coc3ccccc3c2=O)C(=O)N1,i,i,i,i,i,i,
Fc1ccc(CNCCc2ccc3c(c2)OCO3)cc1,i,i,i,i,i,i,
Cc1cccc(N2C(=O)NC(=O)/C(=C\c3ccc4c(c3)CCCN4Cc3ccccc3)C2=O)c1,92,i,i,i,i,nt,TPT1 inh confirm=152;RNase T1 inh=141
CCOC(=O)[C@]12Cc3cc4ccccc4cc3[C@H]1N(Cc1ccccc1)C(=O)c1ccccc12,nt,nt,i,i,nt,nt,
Cc1ccc(CN2C3CCCC2CC(NC(=S)NCc2ccccc2)C3)cc1 (stereo not drawn),i,i,i,i,i,i,
Cc1cccc(C)c1OP(N)(=O)Oc1c(C)cccc1C,i,i,i,i,i,i,
CN1C(=O)C(=Cc2ccc(N3CCOCC3)o2)C(=O)N(C)C1=O,136,i,i,i,i,nt,TPT1 inh confirm=148;RNase T1 inh=145
CN1CC(C(=O)c2ccccc2)C(C(=O)c2ccccc2)C1 (stereo not drawn),i,i,i,i,i,i,
CN(C)c1ccc(C=C(C#N)C#N)cc1,40,i,i,i,i,i,TPT1 inh confirm=48;RNase T1 inh=60
O=c1[nH]c2ccccc2n1C1CCN(C(CCc2ccccc2)c2nnnn2C2CCCC2)CC1 (stereo not drawn),nt,nt,106,i,nt,i,
Cc1cccc(N2C(=O)/C(=C/c3ccc(N4CCN(C)CC4)o3)C(=O)NC2=S)c1C,83,i,i,84,i,nt,TPT1 inh confirm=121;RNase T1 inh=121
Cc1cccc(OP(N)(N)=O)c1C,i,i,115,i,i,i,
CCC(C)N1C(=O)/C(=C/c2ccc3c(c2)CCN3CCCCl)C(=O)NC1=S (stereo not drawn),41,i,i,i,i,nt,TPT1 inh confirm=56;RNase T1 inh=72
SMILES,TPT1 inhibitor,IDE inh,CSN deneddyl inh,HNF4A DNA FP,IDE act,Rpn11 inh,others
C=CCn1c(O)c(C=NCCN(C)C)c(=O)[nH]c1=O,30,i,i,i,i,i,TPT1 inh confirm=35;RNase T1 inh=45
c1ccc(C2CC3CC4(CCCC4)N2O3)cc1 (stereo not drawn),i,i,i,i,18,i,
Cc1cccc(C)c1-n1nnnc1C(C1CC1)N1CCC2(CC1)C(=O)NCN2c1ccccc1 (stereo not drawn),nt,nt,i,i,nt,i,
N#CC(C#N)=Cc1ccc(O)c(O)c1,i,i,i,i,i,i,
Cc1ccc(Sc2ccc(C=C3C(=O)N(C)C(=O)N(C)C3=O)o2)cc1,i,i,i,i,i,i,
O=c1[nH]c2ccccc2n1C1CCN(C(c2cccc3ccccc23)c2nnnn2Cc2ccccc2)CC1 (stereo not drawn),nt,nt,i,i,nt,i,
CNC(=O)C[C@H]1CC[C@@H]2NC[C@H](O)COC[C@H]2O1,nt,nt,i,i,nt,nt,
CCN(CC)P(=O)(c1n(CC)cc[n+]1CC)N(CC)CC,i,i,i,i,i,i,
Cc1cc(Br)cn2c(CC(=O)N3CCCCC3)c(-c3ccc(F)cc3)nc12,nt,nt,i,i,nt,nt,
CC(C)c1ccc(-n2c(O)c(/C=N/NC(=O)c3ccncc3)c(=O)[nH]c2=O)cc1,i,i,i,i,i,i,
C1=C(c2c[nH]c3ccccc23)CCNC1,80,i,nt,nt,nt,nt,TPT1 inh confirm=50;RNase T1 inh=58
Cc1cc(Cl)ccc1C(=O)C1CCCN(C2CCSCC2)C1 (stereo not drawn),i,i,i,i,i,i,
CCOC(=O)[C@]12Cc3c(cc(OC)c(OC)c3OC)[C@H]1N(C(C)C)C(=O)c1cc(OC)ccc12,nt,nt,i,i,nt,nt,
CN1CCN(c2ccc(C=O)cc2)CC1,i,i,i,i,i,i,
O=c1[nH]c(=O)n(Cc2ccco2)c(O)c1C=NCCN1CCOCC1,25,i,i,i,i,i,TPT1 inh confirm=30;RNase T1 inh=42
O=S(=O)(c1cccc(C(F)(F)F)c1)N1Cc2ccccc2-n2nncc2C1,nt,nt,i,i,nt,i,
O=c1[nH]c(=O)n(CCC2=CCCCC2)c(O)c1C=NCCN1CCNCC1,27,i,i,i,i,nt,TPT1 inh confirm=44;RNase T1 inh=55
c1ccc2[nH]c(CCN3CCCCC3)nc2c1,nt,nt,i,i,nt,i,
Cc1ccccc1N1C(=O)NC(=O)/C(=C\c2cc(Br)c(N3CCOCC3)o2)C1=O,96,i,i,i,i,nt,TPT1 inh confirm=141;RNase T1 inh=140
CN1C(=O)C(=Cc2ccc(N3CCCCCC3)o2)C(=O)N(C)C1=S,140,i,i,i,i,nt,TPT1 inh confirm=118;RNase T1 inh=122
C[C@H](CO)N1C[C@H](C)[C@H](CN(C)C(=O)Oc2ccccc2)OCc2cnnn2CCCC1=O,nt,nt,i,i,nt,i,
O=Cc1c(C(=O)O)n(Cc2ccc(Cl)cc2)c2ccccc12,77,i,60,81,i,nt,TPT1 inh confirm=174;RNase T1 inh=161
N#CC(C#N)=Cc1ccc(-c2ccccc2)o1,37,i,nt,nt,nt,nt,TPT1 inh confirm=36;RNase T1 inh=64
O=c1[nH]c(=O)n(Cc2ccccc2)c(O)c1C=NCCCn1ccnc1,48,i,i,i,i,i,TPT1 inh confirm=35;RNase T1 inh=45
C=CCn1c(O)c(C=NCCN2CCNCC2)c(=O)[nH]c1=O,i,i,i,i,i,i,
